Screens: PubChem BioAssay, Johns Hopkins Ion Channel Center
Compounds with a hit are over-represented: about 3.1% of the library has one in this group of screens.
KCNQ1 block: inhibitors of human KCNQ1 channel, primary screen, cell-based, thallium flux, high-throughput. B-score at 10 µM. Potassium voltage-gated channel subfamily KQT member 1 (Homo sapiens), P51787. CHO-K1 KCNQ1, FluxOR thallium flux fluorescence; hits give high values. 310,000 compounds, 1.3% hits;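 active means compounds whose thallium flux B-score, printed positive for inhibition, exceeds three library SD while starting fluorescence stays within three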;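 further: channel opened by potassium depolarization with thallium stimulus after 20 min compound exposure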
Target sequence (P51787 whole entry, looked up): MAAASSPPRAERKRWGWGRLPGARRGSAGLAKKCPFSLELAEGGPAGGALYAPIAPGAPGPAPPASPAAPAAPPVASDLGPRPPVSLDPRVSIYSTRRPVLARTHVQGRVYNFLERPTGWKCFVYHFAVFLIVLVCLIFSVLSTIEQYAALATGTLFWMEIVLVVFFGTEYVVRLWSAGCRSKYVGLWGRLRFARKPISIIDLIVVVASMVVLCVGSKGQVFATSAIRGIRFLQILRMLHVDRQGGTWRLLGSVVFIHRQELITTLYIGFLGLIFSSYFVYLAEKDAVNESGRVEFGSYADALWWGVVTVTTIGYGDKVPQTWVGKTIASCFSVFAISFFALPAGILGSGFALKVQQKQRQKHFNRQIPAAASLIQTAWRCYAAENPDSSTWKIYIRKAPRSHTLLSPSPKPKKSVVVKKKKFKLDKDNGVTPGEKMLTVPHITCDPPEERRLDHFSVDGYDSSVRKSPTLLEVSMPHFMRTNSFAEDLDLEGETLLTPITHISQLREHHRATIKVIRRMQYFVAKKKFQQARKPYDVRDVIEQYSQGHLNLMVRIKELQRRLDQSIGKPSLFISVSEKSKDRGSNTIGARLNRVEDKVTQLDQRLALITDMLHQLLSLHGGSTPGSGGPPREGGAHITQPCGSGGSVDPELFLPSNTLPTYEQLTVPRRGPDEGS
KCNK9 inh: KCNK9 potassium channel inhibitors, primary screen, HEK293 cells, thallium flux. FluxOR thallium flux fluorescence; hits give low values. 310,000 compounds, 1.2% hits. B-score at 10 µM. Potassium channel subfamily K member 9 (Homo sapiens), Q9NPC2;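 active means ratio B-score over 3 SD below the library mean, with starting fluorescence within 5 SD of its mean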;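 further: negative B-score means less thallium flux so channel inhibition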
hERG protect: hERG rescue from dofetilide block, primary screen, cell-based, CHO-hERG, FluxOR thallium flux, dofetilide IC70; 310,000 compounds, 0.51% hits; dofetilide IC70 present; activation (rescue from dofetilide block), less the hit threshold, % at 10 µM; Voltage-gated inwardly rectifying potassium channel KCNH2 (Homo sapiens), Q12809;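 active means activation above the mean of controls blocked by dofetilide plus 5 SD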;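 further: thallium influx through hERG after potassium depolarization seen as dye fluorescence rise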
KCNK3 block: human KCNK3 channel inhibitors, primary screen, CHO cells, FluxOR thallium flux, B-score | Potassium channel subfamily K member 3 (Homo sapiens), O14649 | FluxOR fluorescence; hits give low values | B-score at 10 µM | 340,000 compounds, 0.84% hits | AID 602410, 2012;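 active means B-score under library mean minus 4 SD, starting fluorescence ratio at most library mean plus 5 SD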;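 further: more negative B-score means stronger inhibition of thallium flux through KCNK3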
KCNQ1 pot: potentiators or activators of KCNQ1 channel, primary screen, cell-based, thallium flux, high-throughput. 310,000 compounds, 0.35% hits. Potassium voltage-gated channel subfamily KQT member 1 (Homo sapiens), P51787. AID 2648, 2010. CHO-K1 KCNQ1, thallium flux FluxOR fluorescence; hits give high values. B-score at 10 µM;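 active means fluorescence ratio B-score, a plate-corrected score, at least three library SD, with initial intensity B-score within 5 SD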
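Assay system: CHO-K1 cells stably expressing KCNQ1. Medium: assay buffer for compound exposure, DMSO matched across wells. Timing: 37 °C overnight plating, 90-min dark dye load, 20-min compound pretreatment. Signal: kinetic FluxOR fluorescence, 10 s baseline plus 110 s post-stimulus.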
Active calls of the source: *; i = inactive; nt = not tested or not shown.

SMILES	KCNQ1 block	KCNK9 inh	hERG protect	KCNK3 block	KCNQ1 pot
CCOC(=O)CN1NC2(CCC(C(C)(C)C)CC2)NC1=S (stereo unspecified)	i	i	8.7*	i	i
CC(C)CCNC(=O)CN(C(=O)CCC(=O)Nc1nccs1)C1CCCCC1	i	i	-3.0	i	i
CC(C)Cn1c(=O)c(C(=O)N/N=C/c2cccc(F)c2)c(O)c2ccccc21	i	i	-11.2	i	9*
CC[C@@H](C)[C@H](CN[C@H](CNC)C(C)C)NC[C@@H](C)c1ccc(CC(C)C)cc1	8*	i	-29.4	i	i
Cc1cc(C)n(/N=C/c2cc(Cl)cc(Cl)c2O)c(=O)c1	i	i	-1.1	i	15*
CCN1CCN(CCCNC(=O)c2ccc(/C=C3/Sc4ccccc4N(Cc4ccccc4F)C3=O)cc2)CC1	7*	-6.74*	-33.6	i	i
O=C(N/N=C/c1c(O)n(-c2ccc(Cl)cn2)c(=O)c2ccccc12)c1ccncc1	11*	-6.88*	-27.9	i	i
COc1cccc(CN(C)C(=O)c2cccc(S(=O)(=O)N3CCN(c4ccccc4)CC3)c2)c1OC	nt	nt	nt	i	nt
C=CCn1c(=O)c(C(=O)Nc2ccc(C)cn2)c(O)c2ccccc21	i	i	-5.0	i	i
CC1CCN(C(=O)CSc2ccc(-c3ccccc3)nn2)CC1	i	i	-7.4	i	i
Cc1ccc(N=Cc2c(O)[nH]c3ccccc23)c([N+](=O)[O-])c1	i	i	-1.6	i	i
Cc1cccc(-n2c(SCC(=O)N3CCCC3)nc3n[nH]c(C)c3c2=N)c1	i	i	-12.4	i	i
COc1ccc(C(c2nnnn2Cc2ccccc2)N2CCN(c3ccccc3)CC2)cc1 (stereo unspecified)	i	i	-4.4	i	i
COc1ccc(-c2cn3c(C)c(C(=O)N4CCCc5ccccc54)sc3n2)cc1	6*	i	-14.9	i	i
N#Cc1c(NC(=O)/C=C/C(=O)O)sc2c1CCN(Cc1ccccc1)C2	6*	i	-12.3	i	i
Cc1ccc(C(=O)Nc2nc(-c3ccco3)c(-c3ccco3)s2)o1	nt	nt	nt	-10.8*	nt
O=C(Nc1ccncc1)c1cc(-c2cccc(Br)c2)nc2ccccc12	i	i	-16.4	i	i
C=CCN1C(=O)C(CC(=O)O)S/C1=N/N=C/c1ccc(N(CC)CC)cc1 (stereo unspecified)	nt	nt	nt	i	nt
CCOC(=O)C1C(=O)C=C(c2ccc([N+](=O)[O-])cc2)CC1c1ccccc1 (stereo unspecified)	6*	i	-16.5	i	i
CCOc1cc(NC(=S)N2CCC(C(N)=O)CC2)c(C(=O)OC)cc1OCC	i	i	11.3*	i	i
Fc1ccc(-c2csc3ncnc(N4CCc5ccccc5C4)c23)cc1	6*	-7.07*	-13.1	i	i
COc1ccc(S(=O)(=O)NCc2ccco2)cc1N(C)S(=O)(=O)c1ccccc1	i	i	-12.3	i	i
Nc1ncnc2c1ncn2[C@@H]1O[C@H](CN2CCCS2(=O)=O)[C@@H](O)[C@H]1O	nt	nt	nt	i	nt
O=C(COC(=O)c1ccc(-n2cnnn2)cc1)Nc1cc(Cl)ccc1F	nt	nt	nt	i	nt
COc1ccccc1C/C(N)=N/OC(=O)COc1ccc(C)cc1	i	i	-3.5	i	i
SMILES	KCNQ1 block	KCNK9 inh	hERG protect	KCNK3 block	KCNQ1 pot
CCOC(=O)C1=NN(c2ccc(F)cc2)C2=NC(C)=C(C(=O)OC)C(c3cccs3)N12 (stereo unspecified)	i	-6.92*	-19.4	i	i
O=C(O)c1cc(NN=Nc2cccc([N+](=O)[O-])c2)cc([N+](=O)[O-])c1	i	i	-7.6	i	i
CCCn1c(N)c(N(CCOC)C(=O)c2c(CC)noc2C)c(=O)[nH]c1=O	nt	nt	nt	i	nt
CCOC(=O)CSC1=NC(=O)/C(=C\c2ccc(Cl)cc2)S1	6*	i	-12.2	i	i
CC(C)(C)C1CCc2c(sc(NC(=O)C3CC=CCC3C(=O)O)c2C#N)C1 (stereo unspecified)	i	i	13.7*	i	i
O=C(NC(=S)Nc1ccccc1N1CCCC1)c1ccc(-c2cccc([N+](=O)[O-])c2)o1	i	i	-1.2	i	8*
COc1ccc(CN(C)C(=O)c2cc(-c3ccccc3)nc3ccc(C)cc23)c(OC)c1OC	6*	i	-34.0	i	i
CCOC(=O)c1c(C)[nH]c(C)c1C(=O)CSc1nc2ccccc2c(=O)n1-c1ccc(Cl)cc1	6*	i	-8.7	i	i
CSCCC(NC(=O)c1ccc([N+](=O)[O-])cc1Cl)C(=O)OCC(=O)C12CC3CC(CC(C3)C1)C2 (stereo unspecified)	i	i	38.8*	i	i
CCOC(=O)C(=COC(=O)c1ccccc1)NC(=O)Cc1ccccc1	nt	nt	nt	i	nt
CCOC(=O)c1cc(-c2ccccc2)sc1NC(=O)C(C)C	i	i	-7.1	i	i
Cc1ccc(-c2csc(NC(=O)CCNC(=O)c3ccco3)n2)cc1	i	i	-14.0	i	i
Nc1nc(-c2c(Cl)cccc2Cl)no1	i	i	5.7*	i	i
COc1ccc(OC)c(NC(=O)C(=O)NNC(=O)COc2ccc(Br)cc2C)c1	i	i	103.9*	i	66*
CCc1nnc(NC(=O)c2cccc(C(=O)Nc3nnc(CC)s3)n2)s1	i	i	4.9*	i	i
O=[N+]([O-])c1cc([N+](=O)[O-])c2oc(-c3ccccc3)c(Br)c2c1O	8*	i	-19.6	i	i
O=C(NCCSCc1ccccc1)c1ccccc1	i	i	-7.3	i	i
O=C(NC(=O)N1CCCc2ccccc21)c1ccccc1	i	i	-18.4	i	i
Cc1nc2ccc(NC(=O)c3ccc([N+](=O)[O-])cc3)cc2[nH]1	i	i	-6.5	i	i
COc1ccc(CNc2nc(NCc3ccc(OC)cc3)n(C(C)=O)n2)cc1	i	i	2.2	i	i
Cc1ccsc1/C=C(\CC(=O)O)c1nc2ccccc2o1	i	i	-7.6	i	i
CCCCc1ccc(NC(=O)CSc2nc(=O)n3cc(C)ccc3n2)cc1	i	i	-6.7	i	i
O=C(CCc1nnc2n(Cc3ccccc3)c(=O)c3ccccc3n12)NCCN1CCOCC1	i	i	-3.9	i	i
Cc1ccc(CSc2nnc(-c3ccc4c(c3)OCO4)o2)cc1	i	i	-9.2	i	i
CCOC(=O)CS(=O)(=O)c1nc(-c2ccc(F)cc2)cc(C(F)(F)F)n1	i	i	-26.0	i	9*
O=C(/C=C/c1ccc(Br)o1)NCc1ccccc1	i	-6.78*	-5.8	i	i
COc1cccc(Cn2cnc3c(NS(=O)(=O)c4ccc(Cl)cc4)c(C)c(C)cc32)c1	i	i	-7.3	i	i
